ChEMBL document CHEMBL4033716, “The impact of the halogen bonding on D2 and 5-HT1A/5-HT7 receptor activity of azinesulfonamides of 4-[(2-ethyl)piperidinyl-1-yl]phenylpiperazines with antipsychotic and antidepressant properties” (Bioorg Med Chem, 2017)
Calls of active or inactive are those of the source. No cut-off for these calls is given here.

Columns and labels:
D(2) dopamine receptor [1] = molecular target: T1, D(2) dopamine receptor (Homo sapiens, UniProt P14416); test: Displacement of [3H]-Raclopride from human dopamine D2L receptor expressed in HEK293 cell membranes after 1 hr by microbeta liquid scintillation counting analysis
Summary of the method: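 HEK293 membranes expressing human D2L. Incubated 1 h at 37°C, rapid filtration. 1 µM (+)butaclamol defined nonspecific binding. Triplicates at 7–8 concentrations, 10⁻¹¹–10⁻⁴ M. Ki via Cheng-Prusoff, ≥3 experiments.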

[2] = molecular target: T2, 5-hydroxytryptamine receptor 1A (Homo sapiens, UniProt P08908); test: Displacement of [3H]-8-OH-DPAT from human 5-HT1A receptor expressed in HEK293 cell membranes after 1 hr by microbeta liquid scintillation counting analysis
T2 sequence (P08908 whole entry): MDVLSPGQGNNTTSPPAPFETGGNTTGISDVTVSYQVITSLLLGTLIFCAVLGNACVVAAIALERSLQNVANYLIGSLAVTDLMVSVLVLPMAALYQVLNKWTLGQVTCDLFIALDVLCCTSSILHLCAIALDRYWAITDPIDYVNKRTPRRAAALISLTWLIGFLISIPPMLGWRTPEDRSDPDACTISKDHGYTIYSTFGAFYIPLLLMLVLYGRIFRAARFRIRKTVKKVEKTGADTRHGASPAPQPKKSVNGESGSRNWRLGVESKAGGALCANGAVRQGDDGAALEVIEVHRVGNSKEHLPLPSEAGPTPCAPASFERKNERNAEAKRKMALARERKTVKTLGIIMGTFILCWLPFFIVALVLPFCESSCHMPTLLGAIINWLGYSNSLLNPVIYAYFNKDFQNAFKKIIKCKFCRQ
Summary of the method: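 HEK293 membranes with stably expressed human 5-HT1A, washed by two 35 000 g spins. Buffer 50 mM Tris-HCl, 0.1 mM EDTA, 4 mM MgCl₂, 10 μM pargyline, 0.1% ascorbate. Incubated 1 h at room temperature, then rapid filtration. 10 µM 5-HT defined nonspecific binding. Tested in triplicate over 10⁻¹¹–10⁻⁴ M (7–8 concentrations). Ki via Cheng-Prusoff, mean of ≥3 experiments.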

[3] = molecular target: 5-hydroxytryptamine receptor 2A (Homo sapiens, UniProt P28223); test: Displacement of [3H]-Ketanserin from human 5-HT2A receptor expressed in HEK293 cell membranes after 1 hr by microbeta liquid scintillation counting analysis
Summary of the method: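 Competition binding on membranes from HEK293 cells stably expressing human 5-HT2A, prepared by homogenization and two 35 000 g centrifugations. Incubated 1 h at 37°C, then filtered and counted. Triplicate points at 7–8 concentrations, 10⁻¹¹–10⁻⁴ M. Ki from Cheng-Prusoff, ≥3 separate experiments.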

[4] = molecular target: 5-hydroxytryptamine receptor 6 (Homo sapiens, UniProt P50406); test: Displacement of [3H]-LSD from human 5-HT6 receptor expressed in HEK293 cell membranes after 1 hr by microbeta liquid scintillation counting analysis
Summary of the method: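 Human 5-HT6 stably expressed in HEK293; cell membranes washed by two 35 000 g spins. Buffer 50 mM Tris-HCl, 0.5 mM EDTA, 4 mM MgCl₂. Incubated 1 h at 37°C, filtered. Nonspecific binding with 10 µM methiothepine. 7–8 concentrations (10⁻¹¹–10⁻⁴ M) in triplicate. Ki by Cheng-Prusoff, ≥3 experiments.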

[5] = molecular target: T3, 5-hydroxytryptamine receptor 7 (Homo sapiens, UniProt P34969); test: Displacement of [3H]-5-CT from human 5-HT7 receptor expressed in HEK293 cell membranes after 1 hr by microbeta liquid scintillation counting analysis
Summary of the method: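 Membranes from HEK293 pellets stably expressing human 5-HT7b, homogenized and centrifuged twice at 35 000 g (4°C) with 15 min 37°C incubation between. Buffer 50 mM Tris-HCl, 4 mM MgCl₂, 10 μM pargyline, 0.1% ascorbate. Incubated 1 h at 37°C, then filtered. Nonspecific binding defined with 10 µM 5-HT. Triplicates at 7–8 concentrations (10⁻¹¹–10⁻⁴ M). Ki by Cheng-Prusoff, ≥3 experiments.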

Mus musculus [6] = test: Antidepressant-like activity in Swiss albino mouse assessed as decrease in immobility time at 1.25 mg/kg, ip for 30 mins measured last 4 mins of 6 mins test by forced swim test relative to control; format: functional; set-up: scale not given: the % may be the effect or the level left
Summary of the method: (§1)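 Male Swiss albino mice (22–26 g), used once, observer blind. Drugs dissolved in distilled water, given i.p. at 10 ml/kg: test compounds 60 min, citalopram 30 min before testing; controls got vehicle. Mice placed 6 min in a cylinder with 10 cm water at 23–25°C; immobility scored over the last 4 min. 7–12 mice/group; one-way ANOVA then Bonferroni.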

D(2) dopamine receptor [7] = molecular target: T1, D(2) dopamine receptor; test: Antagonist activity at human dopamine D2 receptor expressed in HEK293 cells at 1 uM assessed as inhibition of dopamine-induced cAMP production; format: functional, cell-based
Summary of the method: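 Cellular cAMP antagonist assay run by a contract lab on HEK293 cells stably expressing human D2 receptor. Compound tested at 10⁻⁶ M. Result given as % inhibition of the control agonist response to dopamine 30 nM.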

[8] = molecular target: T4, 5-hydroxytryptamine receptor 1A (Homo sapiens) (UniProt P08908); test: Antagonist activity at human 5-HT1A receptor expressed in HEK293 cells assessed as inhibition of 8-OH-DPAT-induced cAMP production at 1 uM by fluorescence assay; format: functional, cell-based
T4 sequence (whole entry): T2 sequence (P08908 whole entry)
Summary of the method: (§2)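 Cellular cAMP functional antagonist assay run by a contract lab. Human 5-HT7 receptor was stably expressed in CHO cells, and human 5-HT1A in HEK293 cells. Read-out was % inhibition of the control agonist response.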

[9] = molecular target: T3, 5-hydroxytryptamine receptor 7; test: Antagonist activity at human 5-HT7 receptor expressed in CHOK1 cells assessed as inhibition of serotonin-induced cAMP production at 1 uM after 30 mins by HTRF assay; format: functional, cell-based; summary of the method: as §2
Mus musculus [10] = test: Antipsychotic activity in CD-1 mouse assessed as inhibition of MK-801-induced hyperlocomotor activity at 30 mg/kg, ip pretreated with MK-801 for 15 mins followed by compound administration for 60 mins; format: functional, organism-based
Summary of the method: (§3)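 Male CD-1 mice, tested in the light phase, observer blind. Test compounds i.p. 60 min and MK-801 i.p. 15 min before testing, in distilled water at 10 ml/kg; vehicle controls. After 30 min cage habituation, ambulation recorded by activity monitor for 1 h in 5-min bins. 8–10 animals/group; mean ± SEM, one-way ANOVA with Bonferroni test.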

Mus musculus [11] = test: Antidepressant-like activity in Swiss albino mouse assessed as decrease in immobility time at 1.25 mg/kg, ip measured last 4 mins of 6 mins test by forced swim test relative to control; format: functional; set-up: scale not given: the % may be the effect or the level left; summary of the method: as §1
Mus musculus [12] = test: Antidepressant-like activity in Swiss albino mouse assessed as decrease in immobility time at 2.5 mg/kg, ip measured last 4 mins of 6 mins test by forced swim test relative to control; format: functional; set-up: scale not given: the % may be the effect or the level left; summary of the method: as §1
Mus musculus [13] = test: Antipsychotic activity in CD-1 mouse assessed as inhibition of MK-801-induced hyperlocomotor activity administered ip pretreated with MK-801 for 15 mins followed by compound treatment for 60 mins; format: functional; conditions: CD-1, ip, read-out: MED; summary of the method: as §3
Mus musculus [14] = test: Antidepressant-like activity in Swiss albino mouse assessed as decrease in immobility time administered ip for 30 mins measured last 4 mins of 6 mins test by forced swim test relative to control; format: functional; conditions: read-out: MED; summary of the method: as §1
Mus musculus [15] = test: Antipsychotic activity in CD-1 mouse assessed as inhibition of MK-801-induced hyperlocomotor activity at 2.5 to 30 mg/kg, ip pretreated with MK-801 for 15 mins followed by compound administration for 60 mins; format: functional, organism-based; summary of the method: as §3

T3 sequence (P34969 whole entry): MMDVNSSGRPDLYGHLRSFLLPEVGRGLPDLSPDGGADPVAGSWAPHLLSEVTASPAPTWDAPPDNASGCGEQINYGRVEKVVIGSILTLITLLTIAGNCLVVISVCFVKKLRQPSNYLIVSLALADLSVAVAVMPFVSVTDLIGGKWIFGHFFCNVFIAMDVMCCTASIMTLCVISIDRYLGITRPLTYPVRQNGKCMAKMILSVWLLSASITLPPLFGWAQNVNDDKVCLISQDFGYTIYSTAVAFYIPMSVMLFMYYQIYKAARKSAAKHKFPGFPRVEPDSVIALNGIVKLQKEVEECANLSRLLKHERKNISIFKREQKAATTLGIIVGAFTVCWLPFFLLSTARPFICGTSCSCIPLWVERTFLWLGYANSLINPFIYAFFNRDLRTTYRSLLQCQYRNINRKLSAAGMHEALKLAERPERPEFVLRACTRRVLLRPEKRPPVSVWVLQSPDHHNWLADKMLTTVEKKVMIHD
Chain of 5-hydroxytryptamine receptor 2A (P28223 whole entry): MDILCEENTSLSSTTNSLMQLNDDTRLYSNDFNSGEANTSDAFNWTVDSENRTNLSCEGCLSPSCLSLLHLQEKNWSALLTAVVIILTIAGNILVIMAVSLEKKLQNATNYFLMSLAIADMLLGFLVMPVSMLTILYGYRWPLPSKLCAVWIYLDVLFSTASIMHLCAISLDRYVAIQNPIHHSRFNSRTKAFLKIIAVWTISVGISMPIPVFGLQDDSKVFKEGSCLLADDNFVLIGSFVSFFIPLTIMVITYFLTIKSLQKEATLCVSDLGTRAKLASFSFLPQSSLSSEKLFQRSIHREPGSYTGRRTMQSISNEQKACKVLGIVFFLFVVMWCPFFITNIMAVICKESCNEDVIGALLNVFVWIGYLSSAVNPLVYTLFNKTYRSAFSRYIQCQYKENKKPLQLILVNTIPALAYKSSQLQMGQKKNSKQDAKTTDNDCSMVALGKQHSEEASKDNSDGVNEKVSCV
Chain of 5-hydroxytryptamine receptor 6 (P50406 whole entry): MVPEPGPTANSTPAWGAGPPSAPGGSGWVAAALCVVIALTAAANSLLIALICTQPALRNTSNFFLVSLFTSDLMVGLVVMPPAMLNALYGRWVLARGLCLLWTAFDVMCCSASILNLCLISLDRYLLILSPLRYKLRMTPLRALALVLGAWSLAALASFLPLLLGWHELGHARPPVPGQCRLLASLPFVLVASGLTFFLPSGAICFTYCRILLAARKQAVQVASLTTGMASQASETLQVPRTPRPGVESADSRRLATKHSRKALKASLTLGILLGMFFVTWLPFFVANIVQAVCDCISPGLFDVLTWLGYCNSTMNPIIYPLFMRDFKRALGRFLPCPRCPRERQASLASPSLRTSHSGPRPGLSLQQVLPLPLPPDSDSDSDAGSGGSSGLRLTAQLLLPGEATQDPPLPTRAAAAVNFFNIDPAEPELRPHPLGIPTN
T1 sequence (P14416 whole entry): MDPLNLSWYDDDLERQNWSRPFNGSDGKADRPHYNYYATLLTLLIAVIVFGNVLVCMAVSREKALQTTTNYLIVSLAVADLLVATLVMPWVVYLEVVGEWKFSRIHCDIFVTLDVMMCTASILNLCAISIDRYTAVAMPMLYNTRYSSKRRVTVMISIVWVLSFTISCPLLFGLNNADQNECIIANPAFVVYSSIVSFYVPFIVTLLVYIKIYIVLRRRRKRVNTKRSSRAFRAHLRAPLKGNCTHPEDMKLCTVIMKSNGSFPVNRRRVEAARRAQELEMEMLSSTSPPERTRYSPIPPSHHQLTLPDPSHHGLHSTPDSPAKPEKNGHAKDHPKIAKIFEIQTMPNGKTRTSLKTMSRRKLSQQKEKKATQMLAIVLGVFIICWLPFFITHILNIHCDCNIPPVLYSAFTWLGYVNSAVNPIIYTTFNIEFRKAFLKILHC

Structure (SMILES)	Ki (D(2) dopamine receptor [1]) [nM]	Ki [2] [nM]	Ki [3] [nM]	Ki [4] [nM]	Ki [5] [nM]	also measured
O=S(=O)(c1cncc2ccccc12)N1CCC(CCN2CCN(c3ccc(Cl)c(Cl)c3)CC2)CC1	145	324	179	1040	36	–
CN(C)CCCC1(c2ccc(F)cc2)OCc2cc(C#N)ccc21 (stereo not given) [CITALOPRAM]	–	–	–	–	–	Activity (Mus musculus [6]): 28%
O=S(=O)(c1cncc2ccccc12)N1CCC(CCN2CCN(c3cccc(Cl)c3)CC2)CC1	37	32	157	1190	18	inhibition (D(2) dopamine receptor [7]): 85%; inhibition [8]: 69%; inhibition [9]: 73%; inhibition (Mus musculus [10]): Active; Activity (Mus musculus [11]): 36%; Activity (Mus musculus [12]): 32%
O=S(=O)(c1cccc2ncccc12)N1CCC(CCN2CCN(c3cccc(C(F)(F)F)c3)CC2)CC1	149	40	530	640	56	–
O=S(=O)(c1cccc2ncccc12)N1CCC(CCN2CCN(c3ccc(F)cc3)CC2)CC1	223	759	139	1460	29	–
O=S(=O)(c1cncc2ccccc12)N1CCC(CCN2CCN(c3ccc(Cl)cc3)CC2)CC1	–	–	–	–	–	minimal effective dose (Mus musculus [13]): 5 mg/kg; minimal effective dose (Mus musculus [14]): 30 mg/kg; inhibition (Mus musculus [15]): Active
O=S(=O)(c1cccc2ncccc12)N1CCC(CCN2CCN(c3cccc(F)c3)CC2)CC1	1820	609	665	8280	165	–
O=S(=O)(c1cncc2ccccc12)N1CCC(CCN2CCN(c3cccc(F)c3)CC2)CC1	1010	370	691	3800	142	–
O=S(=O)(c1cccc2ncccc12)N1CCC(CCN2CCN(c3ccc(Cl)cc3)CC2)CC1	141	740	152	1020	37	–
